In ChEMBL document CHEMBL3621130, “Identification and characterization of β-sitosterol target proteins” (Bioorg Med Chem Lett, 2015):
Activity calls are given as the source filed them. The rule behind the calls is not given here.

Tests used:
Assay type in all cases: cell-based
[1] = biological target: T1, Peroxisomal multifunctional enzyme type 2 (Mus musculus) (UniProt P51660); test: Binding affinity to 17beta-HSD4 in mouse LPS-treated RAW264.7 cells at 200 nM by Western blot analysis
T1 sequence (whole entry): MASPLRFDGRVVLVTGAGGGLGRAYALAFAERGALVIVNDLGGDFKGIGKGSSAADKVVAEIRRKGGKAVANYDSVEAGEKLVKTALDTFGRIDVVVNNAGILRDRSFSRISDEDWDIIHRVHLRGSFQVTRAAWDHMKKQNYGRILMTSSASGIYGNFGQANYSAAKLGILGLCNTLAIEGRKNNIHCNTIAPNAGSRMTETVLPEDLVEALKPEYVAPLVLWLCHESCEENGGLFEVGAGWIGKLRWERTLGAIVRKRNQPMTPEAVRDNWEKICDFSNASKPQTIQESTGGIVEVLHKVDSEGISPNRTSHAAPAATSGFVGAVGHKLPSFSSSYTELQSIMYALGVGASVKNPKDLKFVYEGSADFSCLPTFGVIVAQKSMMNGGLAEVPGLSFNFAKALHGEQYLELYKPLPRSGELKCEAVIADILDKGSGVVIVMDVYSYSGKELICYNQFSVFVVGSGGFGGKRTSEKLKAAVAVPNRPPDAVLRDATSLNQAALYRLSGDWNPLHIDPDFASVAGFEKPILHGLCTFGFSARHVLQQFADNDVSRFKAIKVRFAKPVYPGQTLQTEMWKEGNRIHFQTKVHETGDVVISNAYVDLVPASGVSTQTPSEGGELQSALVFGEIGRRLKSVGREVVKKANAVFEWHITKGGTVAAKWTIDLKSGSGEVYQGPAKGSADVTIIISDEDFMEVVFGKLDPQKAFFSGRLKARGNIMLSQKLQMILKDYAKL
Method in brief: (§1)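 Streptavidin affinity pull-down was run side by side in lysates from LPS-treated and untreated mouse Raw264.7 macrophages. Biotin, biotinylated β-sitosterol or biotinylated cholesterol was used at 200 nM for 17β-HSD4 and 600 nM for E-Syt1. Probe incubation with lysate was 2 h, followed by overnight streptavidin agarose capture.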

[2] = biological target: T1, Peroxisomal multifunctional enzyme type 2 (Mus musculus); test: Binding affinity to 17beta-HSD4 in mouse LPS-treated RAW264.7 cells at 200 nM after 2 hrs by MALDI mass spectrometry analysis
[3] = biological target: T2, Peroxisomal multifunctional enzyme type 2 (Homo sapiens) (UniProt P51659); test: Binding affinity to 17beta-HSD4 in human DU145 cells at 200 nM by affinity chromatography analysis; conditions: DU-145
T2 sequence (whole entry): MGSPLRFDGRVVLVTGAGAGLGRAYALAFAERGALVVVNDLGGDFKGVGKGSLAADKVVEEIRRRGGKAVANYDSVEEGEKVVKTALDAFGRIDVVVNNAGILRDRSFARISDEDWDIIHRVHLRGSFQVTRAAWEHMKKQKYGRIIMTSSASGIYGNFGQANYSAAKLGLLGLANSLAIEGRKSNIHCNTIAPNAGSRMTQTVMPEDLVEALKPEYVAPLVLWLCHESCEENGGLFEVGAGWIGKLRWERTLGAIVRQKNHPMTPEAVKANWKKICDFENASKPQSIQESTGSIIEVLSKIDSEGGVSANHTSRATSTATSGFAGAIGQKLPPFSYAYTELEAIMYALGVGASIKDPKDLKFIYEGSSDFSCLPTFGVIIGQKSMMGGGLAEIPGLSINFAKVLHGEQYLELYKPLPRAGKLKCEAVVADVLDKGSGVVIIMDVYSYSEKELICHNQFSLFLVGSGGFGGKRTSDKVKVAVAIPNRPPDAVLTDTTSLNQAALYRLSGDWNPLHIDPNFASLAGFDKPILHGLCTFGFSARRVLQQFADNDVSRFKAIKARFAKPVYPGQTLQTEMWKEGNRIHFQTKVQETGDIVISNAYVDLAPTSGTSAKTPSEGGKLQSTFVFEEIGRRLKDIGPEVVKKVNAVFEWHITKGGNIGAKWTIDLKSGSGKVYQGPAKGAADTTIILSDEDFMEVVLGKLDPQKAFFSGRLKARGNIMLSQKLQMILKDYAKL

[4] = biological target: T3, Extended synaptotagmin-1 (Mus musculus) (UniProt Q3U7R1); test: Binding affinity to E-Syt1 in mouse LPS-treated RAW264.7 cells at 600 nM by Western blot analysis; method in brief: as §1
T3 sequence (whole entry): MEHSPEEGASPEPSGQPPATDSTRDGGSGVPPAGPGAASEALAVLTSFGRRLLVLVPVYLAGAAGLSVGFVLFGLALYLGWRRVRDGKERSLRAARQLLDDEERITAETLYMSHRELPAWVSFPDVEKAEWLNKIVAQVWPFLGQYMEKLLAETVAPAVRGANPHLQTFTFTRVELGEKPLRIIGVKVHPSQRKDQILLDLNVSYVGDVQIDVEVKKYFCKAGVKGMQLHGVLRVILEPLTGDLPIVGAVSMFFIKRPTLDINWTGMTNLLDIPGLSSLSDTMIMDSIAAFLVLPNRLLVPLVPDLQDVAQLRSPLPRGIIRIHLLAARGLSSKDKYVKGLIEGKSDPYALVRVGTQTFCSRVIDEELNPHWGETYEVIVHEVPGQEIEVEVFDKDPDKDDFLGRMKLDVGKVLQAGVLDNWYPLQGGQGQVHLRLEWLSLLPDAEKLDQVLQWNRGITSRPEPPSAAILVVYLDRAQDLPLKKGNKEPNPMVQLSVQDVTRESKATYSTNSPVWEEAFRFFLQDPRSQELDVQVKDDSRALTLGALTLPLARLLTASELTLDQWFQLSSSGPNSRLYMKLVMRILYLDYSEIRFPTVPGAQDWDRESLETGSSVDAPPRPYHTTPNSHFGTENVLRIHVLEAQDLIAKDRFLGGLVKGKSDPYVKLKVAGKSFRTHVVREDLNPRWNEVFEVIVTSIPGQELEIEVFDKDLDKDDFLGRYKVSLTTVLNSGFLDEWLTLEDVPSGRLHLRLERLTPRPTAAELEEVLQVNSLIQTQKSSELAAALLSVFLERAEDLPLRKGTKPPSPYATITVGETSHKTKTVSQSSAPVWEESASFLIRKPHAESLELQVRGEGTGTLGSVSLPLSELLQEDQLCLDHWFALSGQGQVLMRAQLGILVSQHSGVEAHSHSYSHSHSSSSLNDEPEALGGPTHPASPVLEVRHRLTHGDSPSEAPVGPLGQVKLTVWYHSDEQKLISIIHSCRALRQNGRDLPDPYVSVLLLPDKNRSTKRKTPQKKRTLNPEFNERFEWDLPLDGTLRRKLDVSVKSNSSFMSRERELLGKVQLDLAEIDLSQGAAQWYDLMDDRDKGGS

[5] = biological target: T1, Peroxisomal multifunctional enzyme type 2 (Mus musculus); test: Binding affinity to 17beta-HSD4 in mouse RAW264.7 cells at 200 nM by Western blot analysis; method in brief: as §1
[6] = biological target: T4, Extended synaptotagmin-1 (Homo sapiens) (UniProt Q9BSJ8); test: Binding affinity to E-Syt1 in human PC3 cells at 600 nM by affinity chromatography analysis; conditions: PC-3
T4 sequence (whole entry): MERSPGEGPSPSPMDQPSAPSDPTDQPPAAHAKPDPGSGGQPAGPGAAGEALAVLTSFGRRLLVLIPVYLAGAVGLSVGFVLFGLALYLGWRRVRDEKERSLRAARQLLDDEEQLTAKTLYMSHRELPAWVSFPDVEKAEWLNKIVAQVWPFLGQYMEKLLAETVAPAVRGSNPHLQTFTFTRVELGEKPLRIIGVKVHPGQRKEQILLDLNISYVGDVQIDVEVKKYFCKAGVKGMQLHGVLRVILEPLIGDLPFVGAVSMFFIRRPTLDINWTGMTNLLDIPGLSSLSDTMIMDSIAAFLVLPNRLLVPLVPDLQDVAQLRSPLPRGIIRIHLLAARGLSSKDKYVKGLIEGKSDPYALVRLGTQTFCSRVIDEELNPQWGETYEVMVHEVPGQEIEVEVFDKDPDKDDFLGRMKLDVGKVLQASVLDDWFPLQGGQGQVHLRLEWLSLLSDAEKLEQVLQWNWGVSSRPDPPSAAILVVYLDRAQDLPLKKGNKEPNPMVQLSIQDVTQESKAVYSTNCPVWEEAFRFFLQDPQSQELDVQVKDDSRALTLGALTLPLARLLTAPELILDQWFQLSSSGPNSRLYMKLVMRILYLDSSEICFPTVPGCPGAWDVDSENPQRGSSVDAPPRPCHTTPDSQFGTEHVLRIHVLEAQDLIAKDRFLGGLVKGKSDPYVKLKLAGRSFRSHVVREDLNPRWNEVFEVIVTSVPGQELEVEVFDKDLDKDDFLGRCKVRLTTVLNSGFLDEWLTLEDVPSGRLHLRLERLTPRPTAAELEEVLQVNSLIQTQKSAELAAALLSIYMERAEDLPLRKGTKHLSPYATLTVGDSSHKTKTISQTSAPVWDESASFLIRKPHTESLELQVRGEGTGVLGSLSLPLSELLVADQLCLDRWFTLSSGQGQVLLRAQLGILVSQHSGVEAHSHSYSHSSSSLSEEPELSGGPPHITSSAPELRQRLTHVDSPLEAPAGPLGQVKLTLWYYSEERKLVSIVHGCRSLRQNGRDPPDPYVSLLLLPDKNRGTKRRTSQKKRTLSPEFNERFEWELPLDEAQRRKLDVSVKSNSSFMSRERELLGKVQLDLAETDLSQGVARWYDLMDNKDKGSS

[7] = biological target: T3, Extended synaptotagmin-1 (Mus musculus); test: Binding affinity to E-Syt1 in mouse RAW264.7 cells at 600 nM after 2 hrs by MALDI mass spectrometry analysis; method in brief: as §1
[8] = biological target: T3, Extended synaptotagmin-1 (Mus musculus); test: Binding affinity to E-Syt1 in mouse LPS-treated RAW264.7 cells at 600 nM after 2 hrs by MALDI mass spectrometry analysis
[9] = biological target: T1, Peroxisomal multifunctional enzyme type 2 (Mus musculus); test: Binding affinity to 17beta-HSD4 in mouse RAW264.7 cells at 200 nM after 2 hrs by MALDI mass spectrometry analysis; method in brief: as §1
[10] = biological target: T5, 3-oxo-5-alpha-steroid 4-dehydrogenase 1 (Homo sapiens) (UniProt P18405); test: Binding affinity to S5A1 in human PC3 cells at 200 to 600 nM by affinity chromatography analysis; conditions: PC-3
T5 sequence (whole entry): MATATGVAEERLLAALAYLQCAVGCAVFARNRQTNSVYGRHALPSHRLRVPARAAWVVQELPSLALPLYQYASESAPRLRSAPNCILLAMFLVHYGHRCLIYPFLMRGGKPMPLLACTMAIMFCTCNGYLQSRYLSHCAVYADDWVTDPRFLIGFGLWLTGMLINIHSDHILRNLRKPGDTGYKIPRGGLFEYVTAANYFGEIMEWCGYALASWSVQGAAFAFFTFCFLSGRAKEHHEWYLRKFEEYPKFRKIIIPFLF

[11] = biological target: T4, Extended synaptotagmin-1 (Homo sapiens); test: Binding affinity to E-Syt1 in human DU145 cells at 600 nM by affinity chromatography analysis; conditions: DU-145
[12] = biological target: T2, Peroxisomal multifunctional enzyme type 2 (Homo sapiens); test: Binding affinity to 17beta-HSD4 in human PC3 cells at 200 nM by affinity chromatography analysis; conditions: PC-3
[13] = biological target: T5, 3-oxo-5-alpha-steroid 4-dehydrogenase 1 (Homo sapiens); test: Binding affinity to S5A1 in human DU145 cells at 200 to 600 nM by affinity chromatography analysis; conditions: DU-145
[14] = biological target: T3, Extended synaptotagmin-1 (Mus musculus); test: Binding affinity to E-Syt1 in mouse RAW264.7 cells at 600 nM by Western blot analysis; method in brief: as §1

Activity [1] | Activity [2] | Activity [3] | Activity [4] | Activity [5] | Activity [6] | Activity [7] | Activity [8] | Activity [9] | Activity [10] | Activity [11] | Activity [12] | Activity [13] | Activity [14] | Structure (SMILES)
Active | Active | Active | Active | Active | Active | Active | Active | Active | inactive | Active | Active | inactive | Active | CC[C@H](CC[C@@H](C)[C@H]1CC[C@H]2[C@@H]3CC=C4C[C@@H](OCc5cn(CCOCCOCCOCCNC(=O)CCCC[C@@H]6SC[C@@H]7NC(=O)N[C@@H]76)nn5)CC[C@]4(C)[C@H]3CC[C@]12C)C(C)C
Active |  | Active |  | Active |  |  |  |  | inactive |  | Active | inactive |  | CC(C)CCC[C@@H](C)[C@H]1CC[C@H]2[C@@H]3CC=C4C[C@@H](OCc5cn(CCOCCOCCOCCNC(=O)CCCC[C@@H]6SC[C@@H]7NC(=O)N[C@@H]76)nn5)CC[C@]4(C)[C@H]3CC[C@]12C
